Measurements published in ChEMBL document CHEMBL5236607, “Membrane-Active Cyclic Amphiphilic Peptides: Broad-Spectrum Antibacterial Activity Alone and in Combination with Antibiotics” (J Med Chem, 2022).
Active and inactive are the calls of the source. The rule behind the calls is not given here. Peptide text beside a SMILES is read from it.

Experiments:
Escherichia coli [1] = assay: Bactericidal activity against Escherichia coli assessed as reduction in bacterial cells at 4 times MIC after 2 hrs by time kill assay; format: functional; parameters: scale not given: the % may be the effect or the level left
How it was run: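 Samples taken at time points from 0 to 24 h, serially diluted and plated on MH agar. CFU counted after 24 h at 37 °C. Untreated culture served as control. Two independent experiments in triplicate.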

[2] = Membrano-lytic effect in bacterial inner membrane mimic DOPC/DOPG (7:3) large unilamellar vesicles assessed as calcein leakage measured upto 100 mins by multimode microplate reader assay; format: cell membranes; details: dose 5-50 µg/ml
How it was run: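 Calcein (70 mM) loaded into extruded 100 nm LUVs: DOPC:DOPG 7:3 (w/w) as the bacterial mimic, DOPC/cholesterol 10:1 (w/w) as the mammalian mimic. Free dye removed by gel filtration. Liposomes at 40 μM final lipid in PBS mixed 1:1 with peptide (5–50 μg/mL). Fluorescence (ex 490/em 520 nm) read every 10 min for 100 min; Triton X-100 defines 100% release. Triplicate.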

Cell membrane = assay: Membrano-lytic activity against methicillin resistant Staphylococcus aureus assessed as change in morphology at 4 times MIC after 1 hr by SEM analysis; format: subcellular
Staphylococcus aureus [3] = assay: Bactericidal activity against methicillin resistant Staphylococcus aureus assessed as reduction in bacterial cells by time kill assay; format: functional, organism-based; details: TDE = time-dependent effect
How it was run: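 Time-kill in Müller–Hinton media. […] Aliquots taken at 0–24 h, serially diluted and plated on MH agar. CFU counted after 24 h at 37 °C. Two independent experiments in triplicate.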

Pseudomonas aeruginosa = assay: Synergistic antibacterial activity against Pseudomonas aeruginosa ATCC […] fractional inhibitory concentration incubated for 24 hrs in presence of polymyxin B by checkerboard assay; format: functional
Staphylococcus aureus [4] = assay: Induction of resistance development in methicillin resistant Staphylococcus aureus ATCC BAA-1556 assessed as increase in MIC by microtiter plate reader assay; format: functional, organism-based
How it was run: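 Serial passage resistance assay with 2-fold microdilution MICs in 96-well plates. Each passage takes the well with the highest concentration still permitting growth, adjusts it to 0.5 McFarland, and dilutes it to a final 5 × 10^5 CFU/mL for the next passage. Eighteen passages; MIC recorded at each. Triplicate.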

Staphylococcus aureus [5] = assay: Synergistic antibacterial activity against methicillin resistant Staphylococcus aureus ATCC BAA-1556 fractional inhibitory concentration incubated for 24 hrs in presence of levofloxacin by checkerboard assay; format: functional
How it was run: (§1)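 Checkerboard assay. Inoculum from an LB overnight culture at 0.5 McFarland, diluted 1/150 in MH media. […] Incubated 37 °C for 24 h. FICI = MIC combination/MIC alone summed over both agents. Triplicate.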

Staphylococcus aureus [6] = assay: Synergistic antibacterial activity against methicillin resistant Staphylococcus aureus ATCC BAA-1556 assessed as fractional inhibitory concentration index incubated for 24 hrs in presence of tobramycin by checkerboard assay; format: functional; how it was run: as §1
Klebsiella pneumoniae = assay: Antibacterial activity against Klebsiella pneumoniae ATCC 700603 after 24 hrs by microbroth dilution method; format: functional
Escherichia coli [7] = assay: Synergistic antibacterial activity against Escherichia coli ATCC 25922 fractional inhibitory concentration incubated for 24 hrs in presence of metronidazole by checkerboard assay; format: functional
How it was run: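 Checkerboard assay in MH broth. Inoculum from an LB overnight culture set to 0.5 McFarland and diluted 1/150. […] Each agent was also titrated alone. Incubation 24 h at 37 °C. FIC = combination MIC/individual MIC; FICI = sum of the FICs. Triplicate.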

| SMILES | Activity (Escherichia coli [1]) | Activity [2] | Activity (Cell membrane) | Activity (Staphylococcus aureus [3]) | FIC (Pseudomonas aeruginosa) | Activity (Staphylococcus aureus [4]) | FIC (Staphylococcus aureus [5]) | fractional inhibitory concentration index (FICI) (Staphylococcus aureus [6]) | MIC (Klebsiella pneumoniae) | FIC (Escherichia coli [7]) |
| --- | --- | --- | --- | --- | --- | --- | --- | --- | --- | --- |
| N=C(N)NCCC[C@@H]1NC(=O)[C@H](CCCNC(=N)N)NC(=O)[C@H](CCCNC(=N)N)NC(=O)[C@H](Cc2c[nH]c3ccccc23)NC(=O)[C@H](Cc2c[nH]c3ccccc23)NC(=O)[C@H](Cc2c[nH]c3ccccc23)NC(=O)[C@H](Cc2c[nH]c3ccccc23)NC(=O)[C@H](CCCNC(=N)N)NC(=O)[C@H](CCCNC(=N)N)NC1=O | 100% | Dose-Dependent Effect | Active | Tde | 0.125 | inactive | 0.25 | 0.5 | > 64 µg/mL | – |
| N=C(N)NCCC[C@@H]1NC(=O)[C@H](CCCNC(=N)N)NC(=O)[C@H](CCCNC(=N)N)NC(=O)[C@H](CCCNC(=N)N)NC(=O)[C@H](Cc2c[nH]c3ccccc23)NC(=O)[C@H](Cc2c[nH]c3ccccc23)NC(=O)[C@H](Cc2c[nH]c3ccccc23)NC(=O)[C@H](Cc2c[nH]c3ccccc23)NC(=O)[C@H](CCCNC(=N)N)NC(=O)[C@H](CCCNC(=N)N)NC1=O (cyclo(RRRRRRWWWW)) | – | – | – | – | – | – | – | – | – | 0.125 |
